Here are results for 6 molecules from ChEMBL document CHEMBL3526099, “Metabolism of triethylenetetramine and 1,12-diamino-3,6,9-triazadodecane by the spermidine/spermine-N(1)-acetyltransferase and thialysine acetyltransferase” (Drug Metab Dispos, 2013).

Each structure is given as a SMILES string.

Data set [1] has as its target T1, Thialysine N-epsilon-acetyltransferase (Homo sapiens, UniProt Q96F10). The experiment in a line: Drug level in human HepG2 cells assessed as SSAT2-mediated compound formation treated with TETA at 1 mM for 24 hrs. Type of data set: ADME, cell-based. To be noted: hepg2, 24 h, 1000 µM.
The target of data set [2] is T2, Diamine acetyltransferase 1 (Homo sapiens, UniProt P21673). The experiment in a line: Drug level in human HepG2 cells assessed as SSAT1-mediated compound formation treated with SpmTrien at 100 uM for 24 hrs. Type of data set: ADME, cell-based. To be noted: hepg2, 24 h.
Target sequence in this assay (P21673 whole entry): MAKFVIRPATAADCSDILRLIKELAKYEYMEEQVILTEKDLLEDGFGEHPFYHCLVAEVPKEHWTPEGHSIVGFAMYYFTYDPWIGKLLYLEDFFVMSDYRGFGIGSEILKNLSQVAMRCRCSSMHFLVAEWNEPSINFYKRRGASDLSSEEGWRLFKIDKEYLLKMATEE
The subject of the next data set is HepG2. Kind of data set: Drug metabolism in human HepG2 cells at 100 uM for 24 hrs in presence of SSAT1 shRNA. The data set is classed as ADME, cell-based. To be noted: hepg2, 24 h. Summed up: (§1)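 HepG2 cells were transduced with control, SSAT1 or SSAT2 shRNA lentiviral particles and stable clones selected with puromycin (5 µg/ml) for one week. Cells were plated overnight, then incubated 24 h with 1 mM TETA or 100 µM SpmTrien. Intracellular metabolites were measured. Means ± SD, n=3.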

The target in data set [3] is T2, Diamine acetyltransferase 1. Kind of data set: Drug metabolism in human HepG2 cells assessed as SSAT1-mediated (N1-acetyl)-1,12-diamino-3,6,9-triazadodecane formation at 100 uM for 24 hrs in presence of SSAT2 shRNA. To be noted: hepg2, 24 h. The data set is classed as ADME, cell-based. Summed up: as §1
Target sequence in this assay (P21673 whole entry): as above
A short description of data set [4]: Drug metabolism in SSAT1-knockout mouse primary hepatocytes at 100 uM for 4 hrs. Type of data set: ADME, cell-based, Hepatocyte. Put shortly:
(§2)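 Hepatocytes from SSAT1-KO or wild-type mouse liver were isolated by collagenase perfusion and plated on collagen I in William's E with dexamethasone, FBS and insulin. They were reverse-transfected with control or SSAT2 siRNA (100 nM) for 2 d, then exposed to 1 mM TETA or 100 µM SpmTrien for 4 h. Intracellular metabolites were measured. Means ± SD, n=3.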

In data set [5] the target is T3, Diamine acetyltransferase 1 (Mus musculus, UniProt P48026). Kind of data set: Drug metabolism in mouse primary hepatocytes assessed as SSAT1-mediated (N1-acetyl)-1,12-diamino-3,6,9-triazadodecane formation at 100 uM for 4 hrs in presence of SSAT2 siRNA. Type of data set: ADME, cell-based, Hepatocyte. Summed up: as §2
T3 sequence (P48026 whole entry): as the sequence (P21673 whole entry) above, with V5K, A12S, E32D, L42Q, R119K, T169A counted along it
For data set [6], the target named is T2, Diamine acetyltransferase 1. Kind of data set: Drug metabolism in human HepG2 cells assessed as SSAT1-mediated (N1-acetyl)-spermidine formation at 100 uM for 24 hrs. The data set is classed as ADME, cell-based. Particulars: hepg2, 24 h.
Target sequence in this assay (P21673 whole entry): as the sequence (P21673 whole entry) above
Data set [7] has the same target. The experiment in a line: Drug metabolism in human HepG2 cells assessed as SSAT1-mediated (N1-acetyl)-spermine formation at 100 uM for 24 hrs. The data set is classed as ADME, cell-based. To be noted: hepg2, 24 h.
Target sequence in this assay (P21673 whole entry): as above
Data set [8] shares this target. Kind of data set: Drug metabolism in human HepG2 cells assessed as SSAT1-mediated (N1-acetyl)-1,12-diamino-3,6,9-triazadodecane formation at 100 uM for 24 hrs. The data set is classed as ADME, cell-based. To be noted: hepg2, 24 h.
Target sequence in this assay (P21673 whole entry): as above
Data set [9] shares this target. Kind of data set: Drug level in human HepG2 cells assessed as SSAT1-mediated compound formation treated with SpmTrien at 100 uM for 24 hrs pretreated with 50 uM DENSpm for 24 hrs. The data set is classed as ADME, cell-based. To be noted: hepg2, 24 h. Summed up:
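HepG2 cells were pretreated for 24 h with 50 µM DENSpm or medium alone, washed, then incubated for 24 h with 1 mM TETA or 100 µM SpmTrien. Intracellular metabolites were measured from cell lysates. Means ± SD, n=3.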
Target sequence in this assay (P21673 whole entry): as above

Data set [10] has the same target. The experiment in a line: Drug level in human HepG2 cells assessed as SSAT1-mediated compound formation treated with SpmTrien at 100 uM for 24 hrs in presence of SSAT2 shRNA. The data set is classed as ADME, cell-based. Particulars: hepg2, 24 h. Summed up: as §1
Data set [11] has the same target. The experiment in a line: Activity of human recombinant SSAT1 assessed as compound formation treated with 1 mM SpmTrien for 50 mins by HPLC analysis. The data set is classed as ADME. Summed up: (§3)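 SpmTrien (1 mM) incubated with 50-100 ng human recombinant enzyme for 10-50 min at 37 °C in 100 mM Tris-HCl pH 7.8 containing 1 mM acetyl-CoA and 1 mM DTT. The reaction was stopped with sulphosalicylic acid containing diaminoheptane as internal standard, and acetylated products were quantified by HPLC.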

In data set [12] the target is T1, Thialysine N-epsilon-acetyltransferase. The experiment in a line: Activity of human recombinant SSAT2 assessed as compound formation treated with 1 mM SpmTrien for 50 mins by HPLC analysis. The data set is classed as ADME. Summed up: as §3
Data set [13] has as its target T3, Diamine acetyltransferase 1. The experiment in a line: Drug level in mouse primary hepatocytes assessed as SSAT1-mediated compound formation treated with 100 uM SpmTrien for 4 hrs in presence of SSAT2 siRNA. The data set is classed as ADME, cell-based, Hepatocyte. Summed up:
as §2

For data set [14], the target named is T2, Diamine acetyltransferase 1. Kind of data set: Drug level in human HepG2 cells assessed as SSAT1-mediated compound formation per ug DNA treated with Spm Trien at 100 uM for 24 hrs. Type of data set: ADME, cell-based. To be noted: hepg2, 24 h.
Data set [15] deals with T3, Diamine acetyltransferase 1. The experiment in a line: Drug level in mouse primary hepatocytes assessed as SSAT1-mediated compound formation per ug DNA treated with SpmTrien at 100 uM for 4 hrs.
Data set [16] concerns the target T1, Thialysine N-epsilon-acetyltransferase. The experiment in a line: Drug level in human HepG2 cells assessed as SSAT2-mediated compound formation treated with TETA at 1 mM for 24 hrs in presence of SSAT1 shRNA. Particulars: hepg2, 24 h, 1000 µM. The data set is classed as ADME, cell-based. Summed up:
as §1

The target is the same in data set [17]. Kind of data set: Drug level in human HepG2 cells assessed as SSAT2-mediated compound formation per ug DNA treated with TETA at 1 mM for 24 hrs. The data set is classed as ADME, cell-based. Particulars: hepg2, 24 h, 1000 µM.
In data set [18] the target is Thialysine N-epsilon-acetyltransferase (Mus musculus, UniProt Q6P8J2). The experiment in a line: Drug level in mouse primary hepatocytes assessed as SSAT2-mediated compound formation per ug DNA treated with TETA at 1 mM for 4 hrs. Particulars: 1000 µM.
Sequence of Thialysine N-epsilon-acetyltransferase (Mus musculus, UniProt Q6P8J2) (Q6P8J2 whole entry): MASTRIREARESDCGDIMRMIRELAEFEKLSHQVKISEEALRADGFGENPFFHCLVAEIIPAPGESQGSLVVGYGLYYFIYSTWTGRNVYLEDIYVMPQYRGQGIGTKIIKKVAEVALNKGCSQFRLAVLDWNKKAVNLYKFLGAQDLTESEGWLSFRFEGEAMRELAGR
For data set [19], the target named is T2, Diamine acetyltransferase 1. Kind of data set: Drug level in human HepG2 cells assessed as SSAT1-mediated compound formation treated with TETA at 1 mM for 24 hrs pretreated with 50 uM DENSpm for 24 hrs. Particulars: hepg2, 24 h, 1000 µM.
Target sequence in this assay (P21673 whole entry, looked up): as the sequence (P21673 whole entry) above

T1 sequence (Q96F10 whole entry): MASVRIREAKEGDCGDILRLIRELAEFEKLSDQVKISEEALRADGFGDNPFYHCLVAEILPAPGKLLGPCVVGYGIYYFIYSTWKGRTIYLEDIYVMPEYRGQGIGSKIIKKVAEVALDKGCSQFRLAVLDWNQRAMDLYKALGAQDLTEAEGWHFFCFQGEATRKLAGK

Consider `CC(=O)NCCCNCCCCNCCCN`, for which the Drug metabolism result in [1] and in data set [2] was “metabolite_detected” throughout.
On to `CC(=O)NCCCNCCCCN`, for which the Drug metabolism result in data set [1] and in [2] was “metabolite_detected” each time.
Consider `NCCCNCCNCCNCCN`, for which the Drug metabolism result in the data set on HepG2 was “metabolite_not_detected”; in [3] it was “metabolite_detected”; in [4], “metabolite_not_detected”; in [5], “metabolite_detected”; in [6], “metabolite_detected”; in data set [7], “metabolite_detected”. Further, the Drug metabolism entry in data set [8] is given as “metabolite_detected”.
As for `CC(=O)NCCNCCNCCNCCCN`, the Drug metabolism result in data set [9] is given as “metabolite_detected”; in [10], “metabolite_detected”; in data set [11] it was 12.8 nmol; in data set [12], 0.65 nmol; in [13], “metabolite_detected”; in [2], “metabolite_detected”. The Drug metabolism in [14] turned out to be 0.8 pmol/h; in [15], 3.4 pmol/h.
For the molecule `CC(=O)NCCCNCCNCCNCCN`, the figures for the Drug metabolism entry in data set [9], in data set [11] and in data set [12] were “metabolite_detected”, 4.2 nmol and 1.1 nmol, respectively.
On to `CC(=O)NCCNCCNCCN`, for which the Drug metabolism entry in [16] is “metabolite_detected”; in data set [1], “metabolite_detected”; in data set [17], 10 pmol/h; in data set [18], 40 pmol/h; in [19], “metabolite_detected”.
